The list is not random: actives were taken first. Their share in the collection is about 2.9%.
CHO-K1 Ca ag – counter-screen for M1 agonists: effect in parental CHO-K1 cells. 360,000 compounds, 0.48% hits. Fluo-8 calcium fluorescence; scaled to maximal ATP response, vehicle zero. activation, % at 3 µM; in the data active = activation above about 15%;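 also: untransfected CHO-K1 host cells lacking M1 receptor as counterscreen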
CHO-K1 Ca PAM – M1 PAM counterscreen hit in parental CHO-K1 cells; ATP EC20, Fluo-8 calcium fluorescence; 0% at ATP EC20, 100% at ATP max; activation, % at 3 µM; 360,000 compounds, 0.02% hits; AID 602247;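 active = activation above the run cutoff, the mean activation of all test compounds plus 3 SD, cut at about 40% in these data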;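 also: peak over basal fluorescence ratio in a 140 s read after ATP addition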
CHO-K1 Ca antag – counter-screen for M1 antagonists: effect in parental CHO-K1 cells | ATP-induced calcium, Fluo-8 fluorescence | inhibition, % at 3 µM | 360,000 compounds, 0.6% hits | AID 602250;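 active = inhibition above a per-plate cutoff, the plate's mean sample inhibition plus 3 SD, cut at about 24% in these data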;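 also: 0% = DMSO plus EC80 ATP and 100% = DMSO alone without ATP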
OX1R antag-1 – blocks the human orexin 1 receptor; OX1R-expressing cells, FRET antagonist read-out; inhibition, % at 6.6 µM; 330,000 compounds, 1.8% hits; in the data active = inhibition mostly above about 38%, no sharp cut-off; inactive = mostly below about 40%;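 also: 0% = agonist challenge alone and 100% = reference antagonist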
Target sequence (O43613 whole entry, looked up): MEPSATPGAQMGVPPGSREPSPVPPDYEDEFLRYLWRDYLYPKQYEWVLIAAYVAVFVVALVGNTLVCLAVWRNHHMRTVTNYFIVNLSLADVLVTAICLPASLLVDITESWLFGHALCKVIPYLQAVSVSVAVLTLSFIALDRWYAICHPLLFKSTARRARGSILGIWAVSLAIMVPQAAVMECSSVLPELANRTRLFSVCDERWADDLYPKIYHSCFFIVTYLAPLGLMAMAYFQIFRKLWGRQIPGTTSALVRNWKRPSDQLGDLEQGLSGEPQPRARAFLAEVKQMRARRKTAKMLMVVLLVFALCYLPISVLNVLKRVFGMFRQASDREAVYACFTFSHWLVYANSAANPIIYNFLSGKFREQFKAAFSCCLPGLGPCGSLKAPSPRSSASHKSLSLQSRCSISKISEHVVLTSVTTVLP
CHO parental Ca – counter-screen for OX1R antagonists: effect in parental CHO cells | parental CHO-K1, ATP-induced calcium, Fluo-8 fluorescence | inhibition, % at 5.6 µM | 330,000 compounds, 0.63% hits | AID 463079;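 active = inhibition above that plate's mean sample inhibition plus 3 SD, cut at about 26% in these data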;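 also: 0% = ATP-challenged DMSO wells and 100% = DMSO wells without ATP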
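material = parental CHO cells | also added = ATP as calcium-mobilizing challenge | dosing = single point at 5.6 µM | detection = intracellular calcium via Fluo-8 no-wash fluorescent dye | read-out = % inhibition | benchmarks = low control ATP plus DMSO, high control DMSO only | repeats = one well per compound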
OX1R antag-2 – antagonists of human orexin 1 receptor; O43613; CHO/OX1R cells, Fluo-8 calcium fluorescence, orexin A; inhibition, % at 5 µM; 330,000 compounds, 0.43% hits; AID 434989;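 active = inhibition above its plate's threshold, mean inhibition of all tested compounds on the plate plus 3 SD, cut at about 37% in these data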;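 also: 0% = orexin A challenge wells and 100% = SB-334867-A antagonist wells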
OX1R HTRF conf – confirmation of human orexin 1 receptor antagonists, HTRF format; OX1R-expressing cells, HTRF antagonist assay; 1,800 compounds, 49% hits; inhibition, % at 6.6 µM; shares compounds with OX1R antag-1; in the data active = inhibition above about 55%;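 also: CHO cells expressing OX1R stimulated with orexin A at about EC80; 0% = agonist challenge alone and 100% = reference antagonist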
CHO-K1 HTRF cnt – counter-screen for OX1R antagonists: effect in parental CHO-K1 cells; shares compounds with OX1R antag-1; HTRF counterscreen; inhibition, % at 6.6 µM; 1,800 compounds, 48% hits; AID 493232; in the data active = inhibition above about 17%;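 also: 0% = agonist challenge with vehicle and 100% = vehicle alone without agonist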
Numbers without * were called inactive.

`O=C(NCC(c1cccs1)N1CCOCC1)c1cc([N+](=O)[O-])cc([N+](=O)[O-])c1` (stereo not drawn) gave CHO-K1 Ca ag 0, CHO-K1 Ca PAM -8, CHO-K1 Ca antag 11, OX1R antag-1 112*, CHO parental Ca -6, OX1R antag-2 -9, OX1R HTRF conf 39 and CHO-K1 HTRF cnt 58*.
Screening Cc1c(C(=O)Nc2ccc(S(=O)(=O)N(C)C3CCN(C)CC3)cc2)oc2ccccc12 returned CHO-K1 Ca ag 2, CHO-K1 Ca PAM 5, CHO-K1 Ca antag -16, OX1R antag-1 5, CHO parental Ca -17 and OX1R antag-2 -7.
O=C(CSc1nc2ccccc2c(=O)n1-c1ccccc1)N1CCC1 was read as CHO-K1 Ca ag 2, CHO-K1 Ca PAM 16, CHO-K1 Ca antag -13, OX1R antag-1 10, CHO parental Ca -5 and OX1R antag-2 -9.
COc1ccc(/C=C2\OC(=O)c3c(OC)cccc32)cc1OC was read as CHO-K1 Ca ag 0, CHO-K1 Ca PAM 3, CHO-K1 Ca antag 3, OX1R antag-1 78*, CHO parental Ca -17, OX1R antag-2 -17, OX1R HTRF conf 66* and CHO-K1 HTRF cnt 3.
`O=C(CS(=O)(=O)c1ccccc1)Nc1ncc([N+](=O)[O-])s1` gave CHO-K1 Ca ag 2, CHO-K1 Ca PAM 10, CHO-K1 Ca antag -16, OX1R antag-1 27, CHO parental Ca 3 and OX1R antag-2 -5.
`O=C(c1cccs1)N1CCN(c2nc3ccccc3s2)CC1` gave CHO-K1 Ca ag 1, CHO-K1 Ca PAM -17, CHO-K1 Ca antag 4, OX1R antag-1 87*, CHO parental Ca -12, OX1R antag-2 -19, OX1R HTRF conf 22 and CHO-K1 HTRF cnt 2.
Screening CC(=O)Nc1ccc(Nc2ccc3nonc3c2[N+](=O)[O-])cc1 returned CHO-K1 Ca ag 2, CHO-K1 Ca PAM 23, CHO-K1 Ca antag -2, OX1R antag-1 active, CHO parental Ca -1, OX1R antag-2 -4, OX1R HTRF conf 55* and CHO-K1 HTRF cnt 93*.
O=c1nc(-c2ccccc2)cn[nH]1 was read as CHO-K1 Ca ag 0, CHO-K1 Ca PAM -3, CHO-K1 Ca antag 11, OX1R antag-1 148*, CHO parental Ca 5, OX1R antag-2 -11, OX1R HTRF conf 38 and CHO-K1 HTRF cnt 37*.
Screening CC1(C)CC(=O)/C(=C(\O)Cc2ccccc2)C(=NCCCCCC(=O)O)C1 returned CHO-K1 Ca ag 1, CHO-K1 Ca PAM 19, CHO-K1 Ca antag -13, OX1R antag-1 14, CHO parental Ca -6 and OX1R antag-2 -16.
`CCCCN(C(=O)c1ccc(-c2ccc([N+](=O)[O-])cc2)o1)c1c(N)n(CCCC)c(=O)[nH]c1=O` gave CHO-K1 Ca ag -1, CHO-K1 Ca PAM 4, CHO-K1 Ca antag -4, OX1R antag-1 46, CHO parental Ca 2 and OX1R antag-2 -10.
`Cc1cc[n+](CC(=O)c2cc3ccccc3oc2=O)cc1` gave CHO-K1 Ca ag 0, CHO-K1 Ca PAM 17, CHO-K1 Ca antag -3, OX1R antag-1 78*, CHO parental Ca -6, OX1R antag-2 -7, OX1R HTRF conf 69* and CHO-K1 HTRF cnt 86*.
CC(C)CN(C(=O)c1cc([N+](=O)[O-])cc([N+](=O)[O-])c1)C1CCS(=O)(=O)C1 (stereo not drawn) was read as CHO-K1 Ca ag 1, CHO-K1 Ca PAM 0, CHO-K1 Ca antag -11, OX1R antag-1 91*, CHO parental Ca -6, OX1R antag-2 -6, OX1R HTRF conf 70* and CHO-K1 HTRF cnt 50*.
`COC(=O)Nc1cccn(Cc2c(Cl)cccc2Cl)c1=O` gave CHO-K1 Ca ag 0, CHO-K1 Ca PAM -5, CHO-K1 Ca antag 17, OX1R antag-1 14, CHO parental Ca -1 and OX1R antag-2 -11.
O=Nc1ccc(O)c2ncccc12 was read as CHO-K1 Ca ag 1, CHO-K1 Ca PAM -21, CHO-K1 Ca antag 21, OX1R antag-1 105*, CHO parental Ca -7, OX1R antag-2 0, OX1R HTRF conf 45 and CHO-K1 HTRF cnt 39*.
Screening Cc1nn(-c2ccccc2)c(Cl)c1/C=N/NC(=O)OC(C)(C)C returned CHO-K1 Ca ag 9, CHO-K1 Ca PAM 17, CHO-K1 Ca antag 6, OX1R antag-1 7, CHO parental Ca -2 and OX1R antag-2 8.
`CCOC(=O)N1CCN(C2=C(NS(=O)(=O)c3ccc(C)cc3)C(=O)c3ccccc3C2=O)CC1` gave CHO-K1 Ca ag 0, CHO-K1 Ca PAM 13, CHO-K1 Ca antag -6, OX1R antag-1 83*, CHO parental Ca -23, OX1R antag-2 -28, OX1R HTRF conf 58* and CHO-K1 HTRF cnt 91*.
For CCOC(=O)C(C)/C(C)=N\Nc1ccc([N+](=O)[O-])cc1[N+](=O)[O-] (stereo not drawn) the results were CHO-K1 Ca ag 13, CHO-K1 Ca PAM -2, CHO-K1 Ca antag 13, OX1R antag-1 85*, CHO parental Ca 17, OX1R antag-2 16, OX1R HTRF conf 44 and CHO-K1 HTRF cnt 19*.
`Cc1cnc(C(=O)OCC(=O)Nc2ccc(Oc3ccccc3)cc2)cn1` gave CHO-K1 Ca ag 2, CHO-K1 Ca PAM 18, CHO-K1 Ca antag -15, OX1R antag-1 7, CHO parental Ca -2 and OX1R antag-2 -11.
CCN=C(N/N=C/c1ccc([N+](=O)[O-])cc1)SC was read as CHO-K1 Ca ag 0, CHO-K1 Ca PAM 8, CHO-K1 Ca antag -5, OX1R antag-1 88*, CHO parental Ca 5, OX1R antag-2 -26, OX1R HTRF conf 37 and CHO-K1 HTRF cnt 51*.
COc1cccc(/C=C2/SC(=S)N(CC(=O)NNC(=O)c3ccccc3OC)C2=O)c1 was read as CHO-K1 Ca ag 0, CHO-K1 Ca PAM -13, CHO-K1 Ca antag -16, OX1R antag-1 86*, CHO parental Ca -6, OX1R antag-2 -7, OX1R HTRF conf 96* and CHO-K1 HTRF cnt 3.
`CC(C)C(N)c1csc(NC(=O)Nc2cccc(Cl)c2)n1` (stereo not drawn) gave CHO-K1 Ca ag 1, CHO-K1 Ca PAM 27 and CHO-K1 Ca antag -14.
